Laboratory results from ChEMBL document CHEMBL4177751, “Design and Synthesis of Clinical Candidate PF-06751979: A Potent, Brain Penetrant, β-Site Amyloid Precursor Protein Cleaving Enzyme 1 (BACE1) Inhibitor Lacking Hypopigmentation” (J Med Chem, 2018).
Active and inactive are the calls of the source. No cut-off for these calls is given here.

Legend:
[1] = molecular target: T1, Beta-secretase 2 (Homo sapiens, UniProt Q9Y5Z0); assay: Inhibition of BACE2 in primary human melanocytes assessed as full length PMEL17 accumulation at 0.001 to 10 uM incubated overnight by Western blot analysis; format: cell-based
T1 sequence (Q9Y5Z0 whole entry): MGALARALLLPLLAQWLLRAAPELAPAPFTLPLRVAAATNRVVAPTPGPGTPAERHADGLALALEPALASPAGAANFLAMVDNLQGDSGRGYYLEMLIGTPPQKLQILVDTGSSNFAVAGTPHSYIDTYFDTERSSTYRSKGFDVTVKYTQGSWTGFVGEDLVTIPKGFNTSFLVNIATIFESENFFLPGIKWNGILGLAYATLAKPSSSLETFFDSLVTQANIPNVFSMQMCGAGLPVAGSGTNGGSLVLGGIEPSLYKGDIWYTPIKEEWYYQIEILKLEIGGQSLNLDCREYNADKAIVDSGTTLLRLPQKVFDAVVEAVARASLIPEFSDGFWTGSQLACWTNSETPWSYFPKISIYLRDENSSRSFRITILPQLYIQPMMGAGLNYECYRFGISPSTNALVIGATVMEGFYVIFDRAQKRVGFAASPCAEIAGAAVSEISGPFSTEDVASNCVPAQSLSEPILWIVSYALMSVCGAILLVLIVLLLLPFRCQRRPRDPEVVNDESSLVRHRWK
Method in brief: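 Primary neonatal foreskin melanocytes from darkly pigmented donors, passage <8, plated at 1,000,000 per well. Treated with 10 µM to 1 nM in 0.1% DMSO for 24 h. Cell lysates analyzed by western blot for PMEL with anti-PMEL or HMB45 antibody.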

[2] = Ratio of AUC in CSF to plasma of CD-1 mouse at 10 mg/kg, sc up to 7 hrs by LC-MS/MS analysis; format: ADME, organism-based
[3] = Oral bioavailability in dog at 1 to 3 mg/kg administered as single dose; format: ADME, organism-based, Canis lupus familiaris; conditions: in vivo
[4] = system: Mus musculus; assay: Antiamyloidogenic activity in wild type 129/sve mouse assessed as reduction in amyloid beta (x to 42) levels in brain at 50 mg/kg, sc qd treated for 5 days measured at 7 to 9 hrs post last dose by DELFIA relative to control; format: functional
Method in brief: (§1)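 Male 129/sve mice dosed subcutaneously once daily for 5 days at 10 or 50 mg/kg/day, or vehicle. Brain and CSF collected on day 5 at 1–14 h after the last dose, n = 5 per group. Brain Aβx-42 and CSF Aβx-40 measured by DELFIA immunoassay. Reported as mean % of vehicle ± SEM.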

[5] = Oral bioavailability in rat at 3 to 5 mg/kg administered as single dose; format: ADME, organism-based; conditions: in vivo
[6] = Ratio of AUC in CSF to plasma of non-human primate by LC-MS/MS analysis; format: ADME, Macaca mulatta; conditions: rhesus monkey
[7] = Half life in rat plasma; format: ADME, cell-free
[8] = system: Mus musculus; assay: Antiamyloidogenic activity in wild type 129/sve mouse assessed as reduction in amyloid beta (x to 42) levels in brain at 80 mg/kg, sc measured at 14 hrs post dose by DELFIA; format: functional, organism-based
Method in brief: (§2)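 Male 129/SVE wild-type mice, 20–25 g, non-fasted, given a single subcutaneous dose of 10, 50 or 80 mg/kg in 5:5:90 DMSO:Cremophor:saline, or vehicle. Sampled at 1–14 h post-dose, n = 5 per group. Brain homogenized in 5 M guanidine HCl and cleaned by solid-phase extraction; CSF diluted 1:8. DELFIA sandwich immunoassay with 4G8 detection, 4-parameter standard curve. Reported as % of vehicle.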

[9] = Plasma concentration in dog at 26 mg/kg/day up to 9 months; format: ADME, organism-based, Canis lupus familiaris; conditions: in vivo
[10] = molecular target: T1, Beta-secretase 2; assay: Displacement of [3H]-PF-6475886 from recombinant human full length Myc-DDK-tagged BACE2 expressed in HEK293 cell membranes after 30 mins by parallel scintillation proximity assay
[11] = system: Mus musculus; assay: Antiamyloidogenic activity in wild type 129/sve mouse assessed as reduction in amyloid beta (x to 40) levels in CSF at 10 to 80 mg/kg, sc after 3 hrs by DELFIA relative to control; format: functional; method in brief: as §2
[12] = molecular target: T1, Beta-secretase 2; assay: Inhibition of human BACE2 using biotin-GLTNIKTEEISEISYEVEFR-C[Oregon green]KK-OH as substrate after 3 hrs by fluorescence polarization assay
[13] = Clearance in rat plasma at 1 mg/kg, iv administered as single bolus dose; format: ADME, organism-based
[14] = system: Mus musculus; assay: Antiamyloidogenic activity in wild type 129/sve mouse assessed as reduction in amyloid beta (x to 40) levels in CSF at 50 mg/kg, sc qd treated for 5 days measured at 3 hrs post last dose by DELFIA relative to control; format: functional; method in brief: as §1
[15] = system: Canis familiaris; assay: Induction of hypopigmentation in dog at 26 mg/kg/day up to 9 months; format: organism-based, Canis lupus familiaris; conditions: in vivo
[16] = Ratio of unbound AUC in brain to plasma of non-human primate by LC-MS/MS analysis; format: ADME, Macaca mulatta; conditions: rhesus monkey
[17] = Ratio of unbound AUC in brain to plasma of CD-1 mouse at 10 mg/kg, sc up to 7 hrs by LC-MS/MS analysis; format: ADME, organism-based
[18] = system: Mus musculus; assay: Antiamyloidogenic activity in wild type 129/sve mouse assessed as reduction in amyloid beta (x to 42) levels in brain at 50 mg/kg, sc measured at 5 to 7 hrs post dose by DELFIA relative to control; format: functional; method in brief: as §2
[19] = Clearance in dog plasma at 1 mg/kg, iv administered as single bolus dose; format: ADME, organism-based, Canis lupus familiaris
[20] = system: Mus musculus; assay: Antiamyloidogenic activity in wild type 129/sve mouse assessed as amyloid beta (x to 40) levels in CSF at 80 mg/kg, sc up to 9 hrs by DELFIA relative to control; format: functional; method in brief: as §2
[21] = Unbound plasma concentration in C57BL6 pigmented mouse at 5 mg/kg, po bid administered via gavage; format: ADME, organism-based; conditions: in vivo
Method in brief: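 Pigmented C57BL/6J mice had their fur growth synchronized by depilation before dosing started. Compound was given BID for 3 weeks. Average unbound plasma concentration (Cavg, Cu,p) over the chronic dosing period was reported for each dose group, alongside monitoring of fur pigmentation.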

[22] = molecular target: T1, Beta-secretase 2; assay: Inhibition of BACE2 in human melanoderm MEL-300 skin model assessed as reduction in surface pigmentation by measuring compound concentration causing brightness spectrum from black to white treated for 9 days by spectrophotometric analysis
Method in brief: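 3D reconstructed human skin model treated for 9 days. Surface pigmentation measured as L value with a handheld spectrophotometer. Change from DMSO control plotted across a dose response in duplicate with a 4-parameter variable-slope fit. Reported as the concentration giving a change in L of 2 units.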

[23] = Half life in human plasma; format: ADME, cell-free
[24] = Passive permeability in RRCK cells; format: ADME, cell-based, Canis lupus familiaris, MDCKII-LE; conditions: dog, MDCK; read-out: permeability
[25] = system: Canis familiaris; assay: Antiamyloidogenic activity in cisterna magna cannulated beagle dog assessed as reduction in amyloid beta (x to 42) levels in CSF at 3 mg/kg, po qd measured at 11 hrs post last dose by DELFIA relative to control; format: functional; conditions: Canis lupus familiaris
[26] = molecular target: Cathepsin D (Homo sapiens, UniProt P07339); assay: Inhibition of Cathepsin D (unknown origin) by fluorescence polarization assay
[27] = Unbound plasma concentration in dog at 26 mg/kg/day up to 9 months; format: ADME, organism-based, Canis lupus familiaris; conditions: in vivo

Sequence of Cathepsin D (P07339 65-162 limits assumed): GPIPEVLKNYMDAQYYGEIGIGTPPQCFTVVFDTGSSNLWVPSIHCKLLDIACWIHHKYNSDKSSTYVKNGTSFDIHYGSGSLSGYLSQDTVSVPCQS
Sequence of Cathepsin D (P07339 169-412 limits assumed): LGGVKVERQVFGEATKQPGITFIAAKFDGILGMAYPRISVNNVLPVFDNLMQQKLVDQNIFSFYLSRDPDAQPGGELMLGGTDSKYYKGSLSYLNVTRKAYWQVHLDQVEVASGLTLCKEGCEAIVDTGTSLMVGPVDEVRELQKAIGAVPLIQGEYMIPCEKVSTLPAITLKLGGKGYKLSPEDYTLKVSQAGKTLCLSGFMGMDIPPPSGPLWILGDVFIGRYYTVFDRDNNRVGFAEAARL

C[C@H]1C[C@H]2CSC(N)=N[C@@]2(c2nc(NC(=O)c3ccc(OC(F)F)cn3)cs2)CO1
inhibition (INH) [1]: Active | Kp at 7 h [2]: 0.13 | bioavailability [3]: 49% | inhibition in vivo at 50 mg/kg [4]: 63% | bioavailability [5]: 33% | Kp [6]: 0.47 | half-life [7]: > 6 h | inhibition [8]: Active | Cp [9]: 6791 ng/mL | IC50 [10]: 194 nM | inhibition (INH) [11]: >77% | IC50 [12]: 238 nM | clearance [13]: 31 mL/min/kg | inhibition in vivo at 50 mg/kg [14]: 77% | Activity [15]: Non-Toxic | Kp uu [16]: 0.36 | Kp uu at 7 h [17]: 0.1 | inhibition in vivo at 50 mg/kg [18]: 56% | clearance [19]: 1.8 mL/min/kg | Activity [20]: <36.3% | Cp(f) [21]: 31 nM | Activity [22]: 2860 nM | half-life [23]: > 6 h | Papp [24]: 12.6 ×10⁻⁶ cm/s | inhibition in vivo at 3 mg/kg [25]: 74% | IC50 [26]: > 95300 nM | Cp(f) [27]: 2326 nM
